Laboratory results published in ChEMBL document CHEMBL1151199, “5-methylcoumaranones from Mutisia friesiana and their bioactivity” (2004).
Activity calls are given as the source filed them. No cut-off for these calls is given here.

Tests used:
Staphylococcus aureus [1] = assay: Antibacterial activity against Staphylococcus aureus ATCC 29213 at 10 ug/disk after 48 hrs by standard paper sensitivity disk-agar plate method; type: functional; details: ATCC 29213, 48 h, read-out: IZ
Staphylococcus aureus [2] = assay: Antibacterial activity against Staphylococcus aureus ATCC 29213 at 100 ug/disk after 48 hrs by standard paper sensitivity disk-agar plate method; type: functional; details: ATCC 29213, 48 h, read-out: IZ
Summary of the method: (§1)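 Agar in Petri dishes inoculated with the test organism (E. coli ATCC 25922, S. aureus ATCC 29213 or C. albicans BE 138/99). Samples were loaded at 100 µg per 5 mm paper disk, and the disks were placed on the agar. The read-out was the diameter of the inhibition zone in mm.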

Cladosporium cucumerinum [3] = assay: Antifungal activity against Cladosporium cucumerinum at 100 ug/spot after 2 to 3 days by bioautographic assay; type: functional
Summary of the method: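 Each sample was dissolved at 10 mg ml-1 in CH2Cl2, and 10 µL was spotted onto a TLC plate by graduated capillary, giving 100 µg/spot. The plate was then assayed bioautographically against Cladosporium cucumerinum. Benomyl served as the reference fungicide, applied at 10 µg/spot. The read-out was the inhibition zone in mm.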

Escherichia coli = assay: Antibacterial activity against Escherichia coli ATCC 25922 at 100 ug/disk after 48 hrs by standard paper sensitivity disk-agar plate method; type: functional, organism-based; summary of the method: as §1
Candida albicans = assay: Antifungal activity against Candida albicans BE 138/99 at 100 ug/disk after 48 hrs by standard paper sensitivity disk-agar plate method; type: functional, organism-based; summary of the method: as §1
Cladosporium cucumerinum [4] = assay: Antifungal activity against Cladosporium cucumerinum at 10 ug/spot after 2 to 3 days by bioautographic assay; type: functional
Summary of the method: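 TLC bioautography: samples spotted onto a TLC plate with graduated capillaries and assayed against the plant pathogen Cladosporium cucumerinum. Activity is read as the diameter (mm) of the inhibition zone around the spot. Benomyl served as the reference fungicide.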

Structure (SMILES) | zone of inhibition at 10 µg/disc (Staphylococcus aureus [1]) | zone of inhibition at 100 µg/disc (Staphylococcus aureus [2]) | inhibition zone (IZ) (Cladosporium cucumerinum [3]) | Activity (Escherichia coli) | Activity (Candida albicans) | inhibition zone (IZ) (Cladosporium cucumerinum [4])
CC1(C)S[C@@H]2[C@H](NC(=O)[C@H](N)c3ccccc3)C(=O)N2[C@H]1C(=O)O [AMPICILLIN] | 14 mm | – | – | – | – | –
CC(C)=CCC(O)/C(C)=C/CC/C(C)=C/CC1(O)Oc2cccc(C)c2C1=O (stereo not drawn) [MUTISICOUMARANONE D] | – | 10 mm | 10 mm | inactive | inactive | –
CCCCNC(=O)n1c(NC(=O)OC)nc2ccccc21 [BENOMYL] | – | – | – | – | – | 20 mm
C/C(=C\CC1(O)Oc2cccc(C)c2C1=O)CC/C=C(\C)C(=O)/C=C/C(C)(C)O (stereo not drawn) [MUTISICOUMARANONE C] | – | 10 mm | 14 mm | inactive | inactive | –
CC(C)=CCC/C(C)=C/CC1(O)Oc2cccc(C)c2C1=O (stereo not drawn) [MUTISICOUMARANONE A] | – | 10 mm | 8 mm | inactive | inactive | –
CC(C)=CC(O)C(=O)/C(C)=C/CC/C(C)=C/CC1(O)Oc2cccc(C)c2C1=O (stereo not drawn) [MUTISICOUMARANONE B] | – | 10 mm | 14 mm | inactive | inactive | –
